Test results: ChEMBL document CHEMBL1134460, “Terminally alkylated polyamine analogues as chemotherapeutic agents” (J Med Chem, 2001)

Legend:
NCH82 [1] = experiment: Effect of 10 uM of compound on NCI H82 cell lines was assessed from the amount of SSAT (values in parentheses are those in the absence of compound); type: functional, Homo sapiens
Summary of the method: (§1)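 Cells were exposed to 10 μM analogue, with untreated controls. SSAT was expressed as nmol product formed/mg protein in 24 h. The detection limit was 0.05 nmol/mg protein.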

NCH82 [2] = experiment: Effect of 10 uM of compound on NCI H82 cell lines was assessed from the amount of spermidine (values in parentheses are those in the absence of compound); type: functional, Homo sapiens
NCH82 [3] = experiment: Effect of 10 uM of compound on NCI H82 cell lines was assessed from the amount of spermine (values in parentheses are those in the absence of compound); type: functional, Homo sapiens
NCI-H157 [4] = experiment: Effect of exposure of H157 non-SCLC (<10 uM) for 96-h, and accumulation of compound was determined; type: functional, Homo sapiens
NCI-H157 [5] = experiment: Effect of 10 uM of compound on NCI H157 cell lines was assessed from the amount of SSAT (values in parentheses are those in the absence of compound); type: functional, Homo sapiens; summary of the method: as §1
NCI-H157 [6] = experiment: Effect of exposure of H157 non-SCLC to compound (<10 uM) for 96-h, on natural polyamines and accumulation of the compound; Decrease; type: functional, cell-based; conditions: Homo sapiens
Summary of the method: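 H157 non-SCLC cells were treated with 10 μM analogue. Cellular putrescine, spermidine and spermine, plus the intracellular analogue, were quantified and compared with untreated control cells.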

[7] = molecular target: T1, Ornithine decarboxylase (Homo sapiens) (UniProt P11926); experiment: Inhibition of ornithine decarboxylase (ODC); set-up: concentration or dose not given beside the values; conditions: concentration not given here
T1 sequence (whole entry): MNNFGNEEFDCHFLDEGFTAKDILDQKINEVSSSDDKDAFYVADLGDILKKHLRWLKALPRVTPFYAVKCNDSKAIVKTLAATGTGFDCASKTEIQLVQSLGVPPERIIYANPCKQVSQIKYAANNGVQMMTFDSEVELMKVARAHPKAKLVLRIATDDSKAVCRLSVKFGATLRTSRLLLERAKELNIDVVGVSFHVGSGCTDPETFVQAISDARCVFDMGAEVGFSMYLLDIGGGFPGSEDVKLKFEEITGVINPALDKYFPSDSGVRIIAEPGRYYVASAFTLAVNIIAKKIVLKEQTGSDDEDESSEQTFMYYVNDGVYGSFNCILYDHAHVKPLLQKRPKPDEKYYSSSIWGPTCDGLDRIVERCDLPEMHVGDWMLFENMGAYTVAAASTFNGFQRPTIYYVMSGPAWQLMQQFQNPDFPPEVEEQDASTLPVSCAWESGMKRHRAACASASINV

[8] = molecular target: T2, Diamine acetyltransferase 1 (Homo sapiens, UniProt P21673); experiment: Effect of 10 uM on spermine/spermidine-N-acetyltransferase (SSAT) induction in non-SCLC cells; type: cell-based
T2 sequence (P21673 whole entry): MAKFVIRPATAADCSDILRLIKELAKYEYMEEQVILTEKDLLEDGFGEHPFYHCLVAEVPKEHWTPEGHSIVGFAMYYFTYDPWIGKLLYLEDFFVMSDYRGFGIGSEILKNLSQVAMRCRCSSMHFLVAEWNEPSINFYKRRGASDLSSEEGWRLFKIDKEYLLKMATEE
Summary of the method: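 NCI H157 non-small-cell lung tumor cells were exposed to 10 μM analogue. SSAT activity was assayed and expressed as pmol product/mg protein/min, then as fold increase over untreated control cells.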

[9] = molecular target: S-adenosylmethionine decarboxylase (Homo sapiens) (UniProt P17707); experiment: Inhibition of Inhibition of human form of S-adenosyl-methionine decarboxylase enzyme (AdoMet-DC); set-up: concentration or dose not given beside the values; conditions: concentration not given here
NCH82 [10] = experiment: In vitro activity against H82 small-cell lung tumor line (SCLC) cultures.; type: functional, cell-based; conditions: Homo sapiens
NCI-H157 [11] = experiment: In vitro activity against H157 non-small-cell lung tumor line (non-SCLC) cultures.; type: functional, cell-based; conditions: Homo sapiens
NCI-H157 [12] = experiment: Activity against H157 non-SCLC cells in culture; type: functional, cell-based; conditions: Homo sapiens
Hs-578T = experiment: Growth inhibition of Hs 578.T breast cancer cell line; type: functional, cell-based; conditions: Homo sapiens
MCF7 = experiment: Growth inhibition of MCF-7 breast cancer cell line; type: functional, cell-based; conditions: Homo sapiens
MDA-MB-231 = experiment: Growth inhibition of MDA-MB-231 breast cancer cell line; type: functional, cell-based; conditions: Homo sapiens
[13] = Growth inhibition of […] breast cancer cell line; type: functional, cell-based; conditions: Homo sapiens, MDA-MB-468
[14] = molecular target: T2, Diamine acetyltransferase 1; experiment: Inhibitory activity of compound against SSAT extracted from superinduced H157 cells; type: cell-free
Summary of the method: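 SSAT came from crude extracts of superinduced H157 cells and was assayed at saturating spermidine.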

ZR-75-1 = experiment: Growth inhibition of ZR-75-1 breast cancer cell line; type: functional, cell-based; conditions: Homo sapiens
T47D = experiment: Growth inhibition of T47D breast cancer cell line; type: functional, cell-based; conditions: Homo sapiens

| SMILES | Polyamine (NCH82 [1]) | Polyamine (NCH82 [2]) | Polyamine (NCH82 [3]) | Amount (NCI-H157 [4]) | Polyamine (NCI-H157 [5]) | Effect on polyamine pools (NCI-H157 [6]) | inhibition [7] | Induction [8] | inhibition [9] | IC50 (NCH82 [10]) | IC50 (NCI-H157 [11]) | IC50 (NCI-H157 [12]) | IC50 (Hs-578T) | IC50 (MCF7) | IC50 (MDA-MB-231) | IC50 [13] | IC50 [14] | IC50 (ZR-75-1) | IC50 (T47D) |
| --- | --- | --- | --- | --- | --- | --- | --- | --- | --- | --- | --- | --- | --- | --- | --- | --- | --- | --- | --- |
| CCNCCCNCCCCNCCCNCC [BIS(ETHYL)SPERMINE] | 60 nM (mg of protein)-1 | 3.07 nM (mg of protein)-1 | 10.06 nM (mg of protein)-1 | >20 nM (mg of protein)-1 | 6511 nM (mg of protein)-1 | Decrease | > 50% | > 500 | > 50% |  |  |  |  |  |  |  |  |  |  |
| CCNCCCNCCCNCCCNCC1CC1 |  |  |  | >20 nM (mg of protein)-1 |  | Decrease | > 50% | > 500 |  | 5200 nM | 700 nM | 800 nM | 200 nM | 1100 nM | 1300 nM | 600 nM | 100000 nM | 1100 nM | 400 nM |
